In ChEMBL document CHEMBL4130602, “Rearranged Phloroglucinol-Monoterpenoid Adducts from Callistemon rigidus” (J Nat Prod, 2018):
pIC50: −log10 of the molar value.

system: RAW264.7; test: Antiinflammatory activity in mouse RAW264.7 cells assessed as inhibition of LPS-induced nitric oxide production pretreated for 1 hr followed by LPS stimulation measured after 24 hrs by griess assay; assay type: functional, cell-based
In short: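 Compound added 1 h before lipopolysaccharide, then 24 h incubation. Culture supernatant mixed with Griess reagent, 10 min at room temperature; absorbance read at 550 nm, nitrite quantified from NaNO2 standard curve. Run in triplicate.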

SMILES | pIC50
COc1cc(O)c(C(=O)C(C)C)c2c1[C@H]1C[C@H](C(C)C)[C@@H](C=O)[C@@]1(C)O2 | 4.75
COc1cc(O)c(C(=O)CC(C)C)c2c1[C@H]1C[C@H](C(C)C)C=C[C@@]1(C)O2 | < 4.30
CC[C@H](C)C(=O)c1c(O)cc(OC)c2c1O[C@@]1(C)[C@@H]2C[C@H](C(C)C)[C@H]2O[C@H]21 | < 4.30
COc1cc(O)c(C(=O)C(C)C)c2c1[C@@H]1[C@@H](C(C)C)CC=C(C)[C@@H]1O2 | < 4.30
COc1cc(O)c(C(=O)C(C)C)c2c1[C@H]1C[C@H](C(C)C)C=C[C@@]1(C)O2 | < 4.30
COc1ccc2c(c1)c(CC(=O)O)c(C)n2C(=O)c1ccc(Cl)cc1 [INDOMETHACIN] | 4.68
CC[C@H](C)C(=O)c1c(O)cc(OC)c2c1O[C@]1(C)C=C[C@@H](C(C)C)C[C@H]21 | < 4.30
CC[C@H](C)C(=O)c1c(O)cc(OC)c2c1O[C@@]1(C)[C@@H]2C[C@H](C(C)C)[C@H]1C=O | 4.82
COc1cc(O)c(C(=O)CC(C)C)c2c1[C@@H]1C[C@H](C(C)C)C=C[C@]1(C)O2 | < 4.30
COc1cc(O)c(C(=O)C(C)C)c2c1[C@H]1C[C@H](C(C)C)[C@H]3O[C@H]3[C@@]1(C)O2 | < 4.30
